In publication PMC3926093 (Biochemistry, 2013):

Biological target: LigAB (Sphingobium sp. SYK-6, UniProt P22635+P22636)
Assay: inhibition of PCA dioxygenation, O2 consumption, Clark-type electrode
Format: biochemical
Details: read-out: % inhibition ^b
Procedure, shortened: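 Anaerobically purified LigAB (His-tag removed) started the reaction at 3–7 nM final. Reactions ran in air-saturated 50 mM Tris pH 7.5 at 25 °C with 500 μM PCA plus 1 mM test compound, read by O2 consumption. Percent inhibition came from comparing rates with those of PCA-only assays run directly before and after.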

Sequence of LigAB (P22635 whole entry): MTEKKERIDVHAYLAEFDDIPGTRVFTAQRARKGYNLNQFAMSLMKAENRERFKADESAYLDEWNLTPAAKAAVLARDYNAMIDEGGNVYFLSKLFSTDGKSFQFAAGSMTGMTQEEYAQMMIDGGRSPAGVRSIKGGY
Sequence of LigAB (P22636 whole entry): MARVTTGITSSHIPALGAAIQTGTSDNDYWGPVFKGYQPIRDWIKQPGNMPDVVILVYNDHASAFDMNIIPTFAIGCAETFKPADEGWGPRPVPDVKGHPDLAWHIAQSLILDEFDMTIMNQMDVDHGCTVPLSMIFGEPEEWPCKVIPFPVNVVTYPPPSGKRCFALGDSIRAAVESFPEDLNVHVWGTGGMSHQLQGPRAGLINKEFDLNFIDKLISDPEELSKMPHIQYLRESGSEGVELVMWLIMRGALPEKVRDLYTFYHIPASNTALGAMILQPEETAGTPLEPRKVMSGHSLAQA

Row | Structure (SMILES) | inhibition at 1000 µM [%]
1 | Cc1ccc(O)c(O)c1 [4-methylcatechol] | 28
2 | O=[N+]([O-])c1ccc(O)c(O)c1 [4-nitrocatechol] | 31
